What was measured:
DU-145 = assay: Cytotoxicity against human DU145 cells after 48 hrs by SRB assay; type: functional, cell-based; details: Homo sapiens, DU-145, 48 h; for CC50: read-out: LC50 (the source's name)
Method in brief: (§1)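 Cells grown in RPMI 1640 with 10% FBS and penicillin/streptomycin at 37 °C and 5% CO₂, trypsinized, then seeded at 5 × 10³/well. After 18 h drug-free attachment, samples in DMSO/EtOH/PBS (0.5:0.5:99) were added for 48 h continuous exposure. Cells were fixed with cold TCA (1 h, 4 °C) and stained with SRB (10 min). Tris-solubilized stain read at 490 nm. Triplicate wells, mean ± SD; GI₅₀ derived.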

LNCaP = assay: Cytotoxicity against human LNcaP cells after 48 hrs by SRB assay; type: functional; details: for CC50: read-out: LC50 (the source's name); method in brief: as §1
[1] = Cytotoxicity against human IGROV cells after 48 hrs by SRB assay; type: functional; details: for CC50: read-out: LC50 (the source's name); method in brief: as §1
[2] = Cytotoxicity against human IGROV-ET cells after 48 hrs by SRB assay; type: functional; details: for CC50: read-out: LC50 (the source's name); method in brief: as §1
SK-BR-3 = assay: Cytotoxicity against human SKBR3 cells after 48 hrs by SRB assay; type: functional; details: SK-BR-3, 48 h; for CC50: read-out: LC50 (the source's name); method in brief: as §1
SK-MEL-28 = assay: Cytotoxicity against human SK-MEL-28 cells after 48 hrs by SRB assay; type: functional, cell-based; details: Homo sapiens, SK-MEL-28, 48 h; for CC50: read-out: LC50 (the source's name); method in brief: as §1
A549 = assay: Cytotoxicity against human A549 cells after 48 hrs by SRB assay; type: functional, cell-based; details: Homo sapiens, A549, 48 h; method in brief: as §1
K562 = assay: Cytotoxicity against human K562 cells after 48 hrs by SRB assay; type: functional; details: K562, 48 h; for CC50: read-out: LC50 (the source's name); method in brief: as §1
PANC-1 = assay: Cytotoxicity against human PANC1 cells after 48 hrs by SRB assay; type: functional; details: PANC-1, 48 h; for CC50: read-out: LC50 (the source's name); method in brief: as §1
HT-29 = assay: Cytotoxicity against human HT29 cells after 48 hrs by SRB assay; type: functional, cell-based; details: Homo sapiens, HT-29, 48 h; for CC50: read-out: LC50 (the source's name); method in brief: as §1
LoVo [3] = assay: Cytotoxicity against human LoVo cells after 48 hrs by SRB assay; type: functional; details: for CC50: read-out: LC50 (the source's name)
LoVo [4] = assay: Cytotoxicity against human doxorubicin resistant LoVo cells after 48 hrs by SRB assay; type: functional; details: for CC50: read-out: LC50 (the source's name); method in brief: as §1
HeLa = assay: Cytotoxicity against human HeLa cells after 48 hrs by SRB assay; type: functional; details: for CC50: read-out: LC50 (the source's name); method in brief: as §1
[5] = Cytotoxicity against human HeLa-APL cells after 48 hrs by SRB assay; type: functional; method in brief: as §1

SMILES | GI50 (DU-145) [µM] | GI50 (DU-145; read-out: GI50) [µM] | CC50 (DU-145) [µM] | GI50 (LNCaP) [µM] | TGI (LNCaP) [µM] | CC50 (LNCaP) [µM] | GI50 ([1]; read-out: GI50) [µM] | CC50 [1] [µM] | GI50 [2] [µM] | GI50 ([2]; read-out: GI50) [µM] | CC50 [2] [µM] | GI50 (SK-BR-3; read-out: GI50) [µM] | CC50 (SK-BR-3) [µM] | GI50 (SK-MEL-28) [µM] | GI50 (SK-MEL-28; read-out: GI50) [µM] | CC50 (SK-MEL-28) [µM] | GI50 (A549) [µM] | LC50 (A549) [µM] | GI50 (A549; read-out: GI50) [µM] | CC50 (K562) [µM] | further results
C/C=C1\NC(=O)[C@H](Cc2ccccc2)NC(=O)[C@@H](C(C)C)NC(=O)[C@@H]([C@H](C)CC)NC(=O)[C@H](NC(=O)[C@H](NC(=O)[C@H](CCCN)NC(=O)[C@H]2CCCN2C(=O)[C@H](NC(=O)[C@H](CCC2CCCCC2)NC(=O)[C@@H](NC(=O)[C@H](NC(=O)CCCC(C)C)C(C)C)[C@@H](C)O)C(C)C)[C@H](C)CC)[C@H](C)OC(=O)[C@H](C(C)C)NC1=O | 0.507 | 0.35 | 0.709 | 0.639 | 0.909 | 1.29 | 0.284 | 3.87 | 0.38 | 0.377 | 0.455 | 0.234 | 0.23 | 0.467 | 0.329 | 0.626 | 0.233 | 0.437 | 0.186 | 1.85 | TGI [1]: 2.94 µM; TGI (SK-BR-3): 0.267 µM; GI50 (PANC-1): 1.04 µM; TGI (PANC-1): 1.38 µM; CC50 (PANC-1): 1.7 µM; GI50 (HT-29): 0.235 µM; TGI (HT-29): 0.265 µM; CC50 (HT-29): 0.299 µg/mL; GI50 (LoVo [3]): 0.24 µM; TGI (LoVo [3]): 0.256 µM; CC50 (LoVo [3]): 0.273 µM; GI50 (LoVo [4]): 0.114 µM; TGI (LoVo [4]): 0.153 µM; CC50 (LoVo [4]): 1 µM; GI50 (HeLa): 0.394 µM; TGI (HeLa): 0.628 µM; CC50 (HeLa): 0.829 µM; GI50 [5]: 0.462 µM; LC50 (concentration giving 50% net cell kill) [5]: 0.732 µM; TGI [5]: 0.672 µM
C/C=C1\NC(=O)[C@H](Cc2ccccc2)NC(=O)[C@@H](CCC2CCCCC2)NC(=O)[C@@H](CCC2CCCCC2)NC(=O)[C@H](NC(=O)[C@@H](CCC2CCCCC2)NC(=O)[C@H](CCCN)NC(=O)[C@H]2CCCN2C(=O)[C@H](NC(=O)[C@@H](NC(=O)[C@@H](NC(=O)[C@H](NC(=O)CCCC(C)C)C(C)C)[C@@H](C)O)C(C)C)C(C)C)[C@H](C)OC(=O)[C@H](C(C)C)NC1=O | 0.125 | 0.148 | 0.104 | 0.304 | 0.415 | 0.633 | 0.214 | 0.161 | 0.227 | 0.255 | 0.055 | 0.249 | 0.0878 | 0.159 | 0.174 | 0.144 | 0.173 | 0.222 | 0.161 | 0.98 | GI50 [1]: 0.139 µM; TGI (SK-BR-3): 0.201 µM; GI50 (K562): 0.363 µM; TGI (K562): 0.63 µM; GI50 (PANC-1): 1.32 µM; TGI (PANC-1): 1.38 µM; CC50 (PANC-1): 1.45 µM; GI50 (HT-29): 0.359 µM; TGI (HT-29): 0.339 µM; CC50 (HT-29): 0.32 µM; GI50 (LoVo [3]): 0.282 µM; TGI (LoVo [3]): 0.274 µM; CC50 (LoVo [3]): 0.264 µM; CC50 (LoVo [4]): 0.0274 µM; GI50 (HeLa): 0.255 µM; TGI (HeLa): 0.361 µM; CC50 (HeLa): 0.586 µM; GI50 [5]: 0.233 µM; LC50 (concentration giving 50% net cell kill) [5]: 0.573 µM; TGI [5]: 3.4 µM
C/C=C1\NC(=O)[C@H](Cc2ccccc2)NC(=O)[C@@H](C(C)C)NC(=O)[C@@H]([C@H](C)CC)NC(=O)[C@H](NC(=O)[C@H](NC(=O)[C@H](CCCN)NC(=O)[C@H]2CCCN2C(=O)[C@H](NC(=O)[C@@H](NC(=O)[C@@H](NC(=O)[C@H](NC(=O)CCCCCCCCCC)C(C)C)[C@@H](C)O)C(C)C)C(C)C)[C@H](C)CC)[C@H](C)OC(=O)[C@H](C(C)C)NC1=O | 0.188 | 0.183 | 0.26 | 0.423 | 0.586 | 0.72 | 0.218 | 0.196 | 0.218 | 0.166 | 0.318 | 0.0614 | 0.0736 | 0.251 | 0.193 | 0.561 | 0.186 | 0.456 | 0.16 | 1.17 | GI50 [1]: 0.146 µM; GI50 (SK-BR-3): 0.0699 µM; GI50 (PANC-1): 1.63 µM; TGI (PANC-1): 1.54 µM; CC50 (PANC-1): 1.44 µM; GI50 (HT-29): 0.371 µM; TGI (HT-29): 0.354 µM; CC50 (HT-29): 0.201 µM; GI50 (LoVo [3]): 0.287 µM; TGI (LoVo [3]): 0.319 µM; CC50 (LoVo [3]): 0.352 µM; GI50 (LoVo [4]): 0.0962 µM; TGI (LoVo [4]): 0.189 µM; CC50 (LoVo [4]): 0.265 µM; GI50 (HeLa): 0.139 µM; TGI (HeLa): 0.129 µM; CC50 (HeLa): 0.12 µM; GI50 [5]: 0.237 µM; LC50 (concentration giving 50% net cell kill) [5]: 0.76 µM; TGI [5]: 0.399 µM

Reference: ChEMBL document CHEMBL1156597, “Structure-activity relationship of kahalalide F synthetic analogues” (J Med Chem, 2008)
